Activity calls are given as the source filed them. The rule behind the calls is not given here. Residues, ends and D or L forms follow the SMILES beside them.
Experiments:
[1] = target: Heat shock protein HSP 90-beta (Homo sapiens) (UniProt P08238); experiment: Inhibition of Hsp90 in human HeLa cells assessed as downregulation of FKBP52 protein level at 50 uM after 30 hours by Western blotting analysis; format: cell-based
How it was run: (§1)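 HeLa cells treated at 5μM and 50μM; lysates western blotted for FKBP51, FKBP52 and glucocorticoid receptor; bands normalized to GAPDH and compared with DMSO control; n≥3, mean±SEM.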

[2] = target: Heat shock protein HSP 90-beta (Homo sapiens) (UniProt P08238); experiment: Inhibition of Hsp90 in human HeLa cells assessed as change in FKBP51 protein level at 50 uM after 30 hours by Western blotting analysis; format: cell-based; how it was run: as §1
[3] = target: Heat shock protein HSP 90-beta (Homo sapiens) (UniProt P08238); experiment: Binding affinity to human Hsp90 assessed as inhibition of interaction with His/GST-tagged recombinant co-chaperone Cyp40 at 10 uM preincubated for 1 hr followed by co-chaperone addition measured after 1 hr by Western blotting analysis
How it was run: (§2)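 Purified native hsp90 combined with purified TPR co-chaperone (FKBP51, FKBP52, HOP, Unc45, CHIP, Cyp40 or TOM70), with increasing compound, 0–10 μM; hsp90–co-chaperone binding measured across the range.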

[4] = target: Heat shock protein HSP 90-beta (Homo sapiens) (UniProt P08238); experiment: Binding affinity to human Hsp90 assessed as inhibition of interaction with His/GST-tagged recombinant co-chaperone TOM70 at 10 uM preincubated for 1 hr followed by co-chaperone addition measured after 1 hr by Western blotting analysis; how it was run: as §2
[5] = target: Heat shock protein HSP 90-beta (Homo sapiens) (UniProt P08238); experiment: Binding affinity to human Hsp90 assessed as inhibition of interaction with His/GST-tagged recombinant co-chaperone CHIP at 10 uM preincubated for 1 hr followed by co-chaperone addition measured after 1 hr by Western blotting analysis; how it was run: as §2
[6] = target: Heat shock protein HSP 90-beta (Homo sapiens) (UniProt P08238); experiment: Inhibition of Hsp90 in human HeLa cells assessed as downregulation of HSF1 protein expression at 5 uM to 50 uM after 30 hours by Western blotting analysis relative to DMSO-treated control; format: cell-based
How it was run: (§3)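 HeLa cervical carcinoma cells treated at 5μM and 50μM; cell lysates probed for the heat shock response proteins hsp70, hsp90 and HSF1 by western blot, compared with DMSO.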

[7] = target: Heat shock protein HSP 90-beta (Homo sapiens) (UniProt P08238); experiment: Inhibition of Hsp90 in human HeLa cells assessed as downregulation of Hsp90 protein expression at 5 uM to 50 uM after 30 hours by Western blotting analysis relative to DMSO-treated control; format: cell-based; how it was run: as §3
[8] = target: Heat shock protein HSP 90-beta (Homo sapiens) (UniProt P08238); experiment: Inhibition of Hsp90 in human HeLa cells assessed as change in Hsp70 protein expression at 5 uM to 50 uM after 30 hours by Western blotting analysis; format: cell-based; how it was run: as §3
[9] = target: Heat shock protein HSP 90-beta (Homo sapiens) (UniProt P08238); experiment: Inhibition of Hsp90 (unknown origin) at 50 uM preincubated for 1 hr followed by denatured luciferase addition measured at 120 mins by bright glo luciferase refolding assay in presence of Hsp70/Hsp40/HOP relative to control
How it was run: (§4)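 Pure-protein refolding: heat-denatured firefly luciferase incubated with 0.5μM hsp90, 1μM hsp70, 0.2μM hsp40 and 0.1μM HOP; compound at 50μM; luciferase activity followed over time, expressed versus control; n=3, mean±SEM.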

[10] = target: Heat shock protein HSP 90-beta (Homo sapiens) (UniProt P08238); experiment: Inhibition of Hsp90 (unknown origin) at 50 uM preincubated for 1 hr followed by denatured luciferase addition measured at 105 mins by bright glo luciferase refolding assay in presence of Hsp70/Hsp40/HOP relative to control; how it was run: as §4
[11] = target: Heat shock protein HSP 90-beta (Homo sapiens) (UniProt P08238); experiment: Inhibition of Hsp90 (unknown origin) at 50 uM preincubated for 1 hr followed by denatured luciferase addition measured at 90 mins by bright glo luciferase refolding assay in presence of Hsp70/Hsp40/HOP relative to control; how it was run: as §4
[12] = target: Heat shock protein HSP 90-beta (Homo sapiens) (UniProt P08238); experiment: Inhibition of Hsp90 (unknown origin) at 50 uM preincubated for 1 hr followed by denatured luciferase addition measured at 75 mins by bright glo luciferase refolding assay in presence of Hsp70/Hsp40/HOP relative to control; how it was run: as §4
[13] = target: Heat shock protein HSP 90-beta (Homo sapiens) (UniProt P08238); experiment: Inhibition of Hsp90 (unknown origin) at 50 uM preincubated for 1 hr followed by denatured luciferase addition measured at 60 mins by bright glo luciferase refolding assay in presence of Hsp70/Hsp40/HOP relative to control; how it was run: as §4
[14] = target: Heat shock protein HSP 90-beta (Homo sapiens) (UniProt P08238); experiment: Inhibition of Hsp90 (unknown origin) at 50 uM preincubated for 1 hr followed by denatured luciferase addition measured at 45 mins by bright glo luciferase refolding assay in presence of Hsp70/Hsp40/HOP relative to control; how it was run: as §4
[15] = target: Heat shock protein HSP 90-beta (Homo sapiens) (UniProt P08238); experiment: Inhibition of Hsp90 (unknown origin) at 50 uM preincubated for 1 hr followed by denatured luciferase addition measured at 30 mins by bright glo luciferase refolding assay in presence of Hsp70/Hsp40/HOP relative to control; how it was run: as §4
[16] = target: Heat shock protein HSP 90-beta (Homo sapiens) (UniProt P08238); experiment: Inhibition of Hsp90 (unknown origin) at 50 uM preincubated for 1 hr followed by denatured luciferase addition measured at 15 mins by bright glo luciferase refolding assay in presence of Hsp70/Hsp40/HOP relative to control; how it was run: as §4
[17] = target: T1, Heat shock protein HSP 90 (Oryctolagus cuniculus) (UniProt P11500); experiment: Inhibition of Hsp90 in rabbit reticulocyte lysate at 50 uM measured at 90 mins by bright glo luciferase refolding assay relative to control
T1 sequence (whole entry): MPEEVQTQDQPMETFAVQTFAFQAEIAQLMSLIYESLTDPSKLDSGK
How it was run: (§5)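 Heat-denatured firefly luciferase incubated in rabbit reticulocyte lysate, the complete lysate system; compound at 50μM; refolding followed over time by luciferase activity relative to control; n=3, mean±SEM.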

[18] = target: T1, Heat shock protein HSP 90 (Oryctolagus cuniculus); experiment: Inhibition of Hsp90 in rabbit reticulocyte lysate at 50 uM measured at 75 mins by bright glo luciferase refolding assay relative to control; how it was run: as §5
[19] = target: T1, Heat shock protein HSP 90 (Oryctolagus cuniculus); experiment: Inhibition of Hsp90 in rabbit reticulocyte lysate at 50 uM measured at 60 mins by bright glo luciferase refolding assay relative to control; how it was run: as §5
[20] = target: T1, Heat shock protein HSP 90 (Oryctolagus cuniculus); experiment: Inhibition of Hsp90 in rabbit reticulocyte lysate at 50 uM measured at 45 mins by bright glo luciferase refolding assay relative to control; how it was run: as §5
[21] = target: T1, Heat shock protein HSP 90 (Oryctolagus cuniculus); experiment: Inhibition of Hsp90 in rabbit reticulocyte lysate at 50 uM measured at 30 mins by bright glo luciferase refolding assay relative to control; how it was run: as §5
[22] = target: T1, Heat shock protein HSP 90 (Oryctolagus cuniculus); experiment: Inhibition of Hsp90 in rabbit reticulocyte lysate at 50 uM measured at 15 mins by bright glo luciferase refolding assay relative to control; how it was run: as §5
[23] = target: Heat shock protein HSP 90-beta (Homo sapiens) (UniProt P08238); experiment: Binding affinity to human Hsp90 assessed as inhibition of interaction with His/GST-tagged recombinant co-chaperone TOM70 up to 10 uM preincubated for 1 hr followed by co-chaperone addition measured after 1 hr by Western blotting analysis
How it was run: (§6)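 In vitro binding assay: pure native hsp90 combined with individual purified TPR co-chaperones (Unc45, CHIP, TOM70, Cyp40, FKBP51, FKBP52), with compound added in increasing amounts up to 5 or 10 μM. Co-chaperone–hsp90 association was scored against the compound-free condition.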

[24] = target: Heat shock protein HSP 90-beta (Homo sapiens) (UniProt P08238); experiment: Binding affinity to human Hsp90 assessed as inhibition of interaction with His/GST-tagged recombinant co-chaperone CHIP up to 10 uM preincubated for 1 hr followed by co-chaperone addition measured after 1 hr by Western blotting analysis; how it was run: as §6
[25] = target: Heat shock protein HSP 90-beta (Homo sapiens) (UniProt P08238); experiment: Binding affinity to human Hsp90 assessed as inhibition of interaction with His/GST-tagged recombinant co-chaperone Unc45 up to 10 uM preincubated for 1 hr followed by co-chaperone addition measured after 1 hr by Western blotting analysis; how it was run: as §6
[26] = target: Heat shock protein HSP 90-beta (Homo sapiens) (UniProt P08238); experiment: Binding affinity to human Hsp90 assessed as inhibition of interaction with His/GST-tagged recombinant co-chaperone CYP40 up to 10 uM preincubated for 1 hr followed by co-chaperone addition measured after 1 hr by Western blotting analysis; how it was run: as §6
[27] = target: Heat shock protein HSP 90-beta (Homo sapiens) (UniProt P08238); experiment: Inhibition of human Hsp90 assessed as disruption of interaction with recombinant p23 up to 10 uM by Western blotting analysis
[28] = target: Heat shock protein HSP 90-beta (Homo sapiens) (UniProt P08238); experiment: Inhibition of Hsp90 in human HeLa cells assessed as downregulation of FKBP52 protein level at 40 uM after 30 hours by Western blotting analysis in presence of proteasome inhibitor MG-132; format: cell-based
[29] = target: Heat shock protein HSP 90-beta (Homo sapiens) (UniProt P08238); experiment: Inhibition of Hsp90 in human HeLa cells assessed as downregulation of FKBP51 protein level at 40 uM after 30 hours by Western blotting analysis in presence of proteasome inhibitor MG-132; format: cell-based
[30] = target: Heat shock protein HSP 90-beta (Homo sapiens) (UniProt P08238); experiment: Inhibition of Hsp90 in human HeLa cells assessed as downregulation of glucocorticoid receptor protein level at 40 uM after 30 hours by Western blotting analysis in presence of proteasome inhibitor MG-132; format: cell-based
[31] = target: Heat shock protein HSP 90-beta (Homo sapiens) (UniProt P08238); experiment: Binding affinity to human Hsp90 assessed as inhibition of interaction with His/GST-tagged recombinant co-chaperone FKBP51 up to 10 uM preincubated for 1 hr followed by co-chaperone addition measured after 1 hr by Western blotting analysis; how it was run: as §6
[32] = target: Heat shock protein HSP 90-beta (Homo sapiens) (UniProt P08238); experiment: Inhibition of Hsp90 (unknown origin) at 50 uM preincubated for 1 hr followed by denatured luciferase addition measured after 2 hrs by bright glo luciferase refolding assay in presence of Hsp70/Hsp40/HOP relative to control
How it was run: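 Purified refolding system: heat-denatured firefly luciferase incubated with 0.5 μM hsp90, 1 μM hsp70, 0.2 μM hsp40 and 0.1 μM HOP plus test agent (1 μM or 50 μM). Luciferase activity was followed over time up to 2 h and expressed relative to control. n=3, mean±SEM.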

Heat shock protein HSP 90-beta (Homo sapiens), sequence (P08238 whole entry): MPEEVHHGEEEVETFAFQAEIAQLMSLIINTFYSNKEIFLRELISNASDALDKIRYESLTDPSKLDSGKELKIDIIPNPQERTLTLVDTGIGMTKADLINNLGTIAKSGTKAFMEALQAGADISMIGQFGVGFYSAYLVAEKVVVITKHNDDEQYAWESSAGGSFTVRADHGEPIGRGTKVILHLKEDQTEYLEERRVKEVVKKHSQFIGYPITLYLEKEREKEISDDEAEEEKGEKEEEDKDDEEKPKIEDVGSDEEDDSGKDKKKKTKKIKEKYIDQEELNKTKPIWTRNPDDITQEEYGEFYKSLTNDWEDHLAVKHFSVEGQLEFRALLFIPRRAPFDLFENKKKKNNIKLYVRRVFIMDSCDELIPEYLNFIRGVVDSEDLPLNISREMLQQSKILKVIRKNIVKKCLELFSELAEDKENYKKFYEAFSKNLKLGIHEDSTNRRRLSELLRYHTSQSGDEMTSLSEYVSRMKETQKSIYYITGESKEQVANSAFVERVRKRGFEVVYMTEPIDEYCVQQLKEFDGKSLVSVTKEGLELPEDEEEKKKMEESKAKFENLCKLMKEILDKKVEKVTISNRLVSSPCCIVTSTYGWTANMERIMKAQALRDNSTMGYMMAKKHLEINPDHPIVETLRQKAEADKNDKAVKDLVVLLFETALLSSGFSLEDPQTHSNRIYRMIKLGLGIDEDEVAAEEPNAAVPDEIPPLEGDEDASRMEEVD

Row | SMILES | inhibition [6] [%] | inhibition [7] [%] | inhibition [8] | RLU [9] | RLU [10] | RLU [11] | RLU [12] | RLU [13] | RLU [14] | RLU [15] | RLU [16] | RLU [17] | RLU [18] | RLU [19] | RLU [20] | RLU [21] | RLU [22] | other results
1 | CO[C@H]1[C@H](OC(=O)c2ccc(C)[nH]2)[C@H](O)[C@@H](Oc2ccc3c(O)c(NC(=O)c4c[nH]c(C(=O)Nc5c(O)c6ccc(O[C@H]7OC(C)(C)[C@@H](OC)[C@H](OC(=O)c8ccc(C)[nH]8)[C@@H]7O)c(C)c6oc5=O)c4C)c(=O)oc3c2C)OC1(C)C | 50 | 50 | Active | 417 | 467 | 520 | 540 | 497 | 498 | 565 | 519 | 25400 | 22000 | 19200 | 15500 | 10600 | 4670 | inhibition [1]: Active; inhibition [2]: Active; inhibition [3]: Active; inhibition [4]: Active; inhibition [5]: Active
2 | CC(C)C[C@@H]1NC(=O)[C@H](C(C)C)N(C)C(=O)[C@@H](CC(C)C)NC(=O)[C@@H](Cc2ccccc2)NC(=O)[C@@H]([C@H](OCc2ccccc2)c2ccccc2)NC1=O (HELM PEPTIDE1{[O=C([C@H](N[*:1])[C@H](OCc1ccccc1)c1ccccc1)[*:2]].[dF].[dL].[meV].L}$PEPTIDE1,PEPTIDE1,1:R1-5:R2$$$V2.0) | 50 | 50 | Active | 9190 | 8800 | 8670 | 7810 | 6340 | 5700 | 4360 | 3800 | 29600 | 25300 | 21800 | 16800 | 10800 | 5240 | inhibition [23]: Active; inhibition [24]: Active; inhibition [25]: Active; inhibition [26]: Active; inhibition [27]: Active; inhibition [28]: Active; inhibition [29]: Active; inhibition [30]: Active; inhibition [31]: Active; inhibition [32]: 55%
